# Columns and labels:
# Pseudomonas aeruginosa [1] = experiment: Antimicrobial activity against Pseudomonas aeruginosa ATCC 27853 by broth microdilution method; format: functional
# Outline: (§1)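 Broth microdilution per CLSI. Inoculum 5 × 10⁵ CFU/ml, twofold dilutions of antibiotic in medium, 24 h at 35°C. Growth read at 600 nm and by eye with a reading mirror. MIC is the lowest concentration with no visible growth.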
# Pseudomonas aeruginosa [2] = experiment: Antimicrobial activity against Pseudomonas aeruginosa ATCC 27853 infected in Swiss neutropenic mouse assessed as mouse survival rate at 400 mg/kg BID administered 24 hrs post infection through aerosol; format: functional
# Outline: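 Female Swiss mice were made neutropenic (cyclophosphamide 150 mg/kg i.p., days 1 and 3) and infected intratracheally on day 4 with ATCC 27853, 0.05 ml at ca. 1–6 × 10⁵ CFU/ml. Aerosol via microsprayer to the bifurcation (50 µl) under isoflurane, twice daily for 48 h from 24 h postinfection. Survival observed to 9 days postinfection, n = 10.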
# Mus musculus [3] = species: Mus musculus; experiment: Toxicity in Pseudomonas aeruginosa ATCC 27853 infected Swiss mouse; format: functional
# Pseudomonas aeruginosa [4] = experiment: Antimicrobial activity against Pseudomonas aeruginosa isolate NH57388A by broth microdilution method; format: functional; outline: as §1
# Mus musculus [5] = experiment: Cmax in mouse at 60 mg/kg, administered as single dose through aerosol; format: ADME, organism-based; set-up: dose 60 mg/kg; conditions: in vivo, inhaled_or_intranasal
# Pseudomonas aeruginosa [6] = experiment: Antimicrobial activity against Pseudomonas aeruginosa ATCC 27853 infected in Swiss neutropenic mouse assessed as reduction in lung bacterial load at […], ip BID administered 24 hrs post infection; format: functional; conditions: route intraperitoneal
# Pseudomonas aeruginosa [7] = experiment: Antimicrobial activity against Pseudomonas aeruginosa NH57388A infected in Swiss neutropenic mouse assessed as lung bacterial load at 30 mg/kg, ip BID administered 24 hrs post infection (reference value: 8.89 logCFU); format: functional; conditions: route intraperitoneal
# Mus musculus [8] = experiment: Cmax in mouse at 60 mg/kg, ip administered as single dose; format: ADME, organism-based; set-up: dose 60 mg/kg, route intraperitoneal; conditions: in vivo
# Pseudomonas aeruginosa [9] = experiment: Antimicrobial activity against Pseudomonas aeruginosa NH57388A infected in Swiss neutropenic mouse assessed as lung bacterial load at 60 mg/kg, ip BID administered 24 hrs post infection (reference value: 8.89 logCFU); format: functional; conditions: route intraperitoneal
# Pseudomonas aeruginosa [10] = experiment: Antimicrobial activity against Pseudomonas aeruginosa ATCC 27853 infected in Swiss neutropenic mouse assessed as reduction in lung bacterial load at 32 mg/kg, ip BID administered 24 hrs post infection; format: functional; conditions: route intraperitoneal
# Outline: (§2)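 Female Swiss mice (5–6 wk) made neutropenic with cyclophosphamide 150 mg/kg i.p. on days 1 and 3. On day 4, intratracheal instillation of 0.05 ml strain ATCC 27853 suspension at ca. 1–6 × 10⁵ CFU/ml. From 24 h postinfection, two i.p. doses over 24 h, n = 8. Lungs taken 12–16 h after the last dose, homogenized in saline and plated; mean log CFU/lung compared with an untreated baseline group.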
# Pseudomonas aeruginosa [11] = experiment: Antimicrobial activity against Pseudomonas aeruginosa NH57388A infected in Swiss neutropenic mouse assessed as lung bacterial load at 15 mg/kg, ip BID administered 24 hrs post infection (reference value: 8.89 logCFU); format: functional; conditions: route intraperitoneal
# Pseudomonas aeruginosa [12] = experiment: Antimicrobial activity against Pseudomonas aeruginosa ATCC 27853 infected in Swiss neutropenic mouse assessed as reduction in lung bacterial load at 63 mg/kg, ip BID administered 24 hrs post infection; format: functional; conditions: route intraperitoneal; outline: as §2
# Pseudomonas aeruginosa [13] = experiment: Bactericidal activity against Pseudomonas aeruginosa NH57388A infected in Swiss neutropenic mouse assessed as reduction in lung bacterial load at 60 mg/kg BID administered 24 hrs post infection through aerosol; format: functional
# Outline: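 In the chronic alginate-embedded NH57388A lung infection (cyclophosphamide 150 mg/kg i.p. once, 4 days before; about 10⁸ CFU/ml inoculum), mice got aerosol doses by microsprayer (50 µl, isoflurane) twice daily for 3 days from 24 h postinfection. Lungs homogenized and plated 12–16 h after the final dose; log CFU/lung.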
# Pseudomonas aeruginosa [14] = experiment: Antimicrobial activity against Pseudomonas aeruginosa ATCC 27853 infected in Swiss neutropenic mouse assessed as mouse survival rate at 60 mg/kg BID administered 24 hrs post infection through aerosol
Cmax (Mus musculus [5]) [mg/kg],Cmax (Mus musculus [8]) [mg/kg],Compound,MIC (Pseudomonas aeruginosa [1]) [µg/mL],Activity (Pseudomonas aeruginosa [2]) [%],MTD (Mus musculus [3]) [mg/kg],MIC (Pseudomonas aeruginosa [4]) [µg/mL],log10cfu (Pseudomonas aeruginosa [6]),log10cfu (Pseudomonas aeruginosa [7]),log10cfu (Pseudomonas aeruginosa [9]),log10cfu (Pseudomonas aeruginosa [10]),log10cfu (Pseudomonas aeruginosa [11]),log10cfu (Pseudomonas aeruginosa [12]),log10cfu (Pseudomonas aeruginosa [13]),Activity (Pseudomonas aeruginosa [14]) [%]
,,C[C@H]1[C@H](NC(=O)/C(=N\OC(C)(C)C(=O)O)c2csc(N)n2)C(=O)N1S(=O)(=O)O [AZTREONAM],4,20,400,4,,,,,,,,
550,18.6,C[C@H]1COc2c(N3CCN(C)CC3)c(F)cc3c(=O)c(C(=O)O)cn1c23.C[C@H]1COc2c(N3CCN(C)CC3)c(F)cc3c(=O)c(C(=O)O)cn1c23.O [LEVOFLOXACIN],,,,,3.5,5.73,4.93,0.65,7.83,2.7,,
,,NC[C@H]1O[C@H](O[C@H]2[C@H](O)[C@@H](O[C@H]3O[C@H](CO)[C@@H](O)[C@H](N)[C@H]3O)[C@H](N)C[C@@H]2N)[C@H](N)C[C@@H]1O [TOBRAMYCIN],0.25,,60,0.5,,,,,,,2.9,60

# From ChEMBL document CHEMBL1649568, “Efficacy of aerosol MP-376, a levofloxacin inhalation solution, in models of mouse lung infection due to Pseudomonas aeruginosa” (Antimicrob Agents Chemother, 2009)
